Square brackets hold non-standard residues; d marks the D form. Peptide text beside a SMILES is read from it. * marks the point of attachment. pGlu = O=C1CC[C@@H](C(=O)O)N1; X1 = O=C(NN*)C(F)(F)F; X5 = N/C(S)=N\N*; X2 = CC(=O)NN*; X3 = CN(N)*; X4 = O=CNN*
Tests used:
Rattus norvegicus [1] = species on record: Rattus norvegicus; assay: In vitro LH-release potency of compound was measured in rat hemipituitaries by taking LH-RH as standard; type: functional
Outline: (§1)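 Rat hemipituitaries incubated in vitro with each analogue, usually at two dose levels in a 2 × 2 (four-point) design against an LH-RH standard. Media sampled 6 h later and assayed for LH and FSH by radioimmunoassay. Potency expressed relative to the standard, with 95% confidence limits.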

Rattus norvegicus [2] = species on record: Rattus norvegicus; assay: In vitro FSH-release potency of compound was measured in rat hemipituitaries by taking LH-RH as standard; type: functional; outline: as §1

| Compound | Potency (Rattus norvegicus [1]) | Potency (Rattus norvegicus [2]) |
| --- | --- | --- |
| CC(C)C[C@H](NC(=O)CNC(=O)[C@H](Cc1ccc(O)cc1)NC(=O)[C@H](CO)NC(=O)[C@H](Cc1c[nH]c2ccccc12)NC(=O)[C@H](Cc1cnc[nH]1)NC(=O)[C@@H]1CCC(=O)N1)C(=O)N[C@@H](CCCNC(=N)N)C(=O)N1CCC[C@H]1C(=O)NCC(N)=O [GONADORELIN] | 100 | 100 |
| CC(C)C[C@H](NC(=O)CNC(=O)[C@H](Cc1ccc(O)cc1)NC(=O)[C@H](CO)NC(=O)[C@H](Cc1c[nH]c2ccccc12)NC(=O)[C@H](Cc1c[nH]cn1)NC(=O)[C@@H]1CCC(=O)N1)C(=O)N[C@@H](CCCN=C(N)N)C(=O)N1CCC[C@H]1C(=O)NNC=O ([pGlu]HWSYGLRP-X4) | 15.3 | 10 |
| CC(C)C[C@H](NC(=O)CNC(=O)[C@H](Cc1ccc(O)cc1)NC(=O)[C@H](CO)NC(=O)[C@H](Cc1c[nH]c2ccccc12)NC(=O)[C@H](Cc1c[nH]cn1)NC(=O)[C@@H]1CCC(=O)N1)C(=O)N[C@@H](CCCN=C(N)N)C(=O)N1CCC[C@H]1C(=O)NNC(=O)C(F)(F)F ([pGlu]HWSYGLRP-X1) | 1 | 0.9 |
| CC(C)C[C@H](NC(=O)CNC(=O)[C@H](Cc1ccc(O)cc1)NC(=O)[C@H](CO)NC(=O)[C@H](Cc1c[nH]c2ccccc12)NC(=O)[C@H](Cc1c[nH]cn1)NC(=O)[C@@H]1CCC(=O)N1)C(=O)N[C@@H](CCCN=C(N)N)C(=O)N1CCC[C@H]1C(=O)N(C)N ([pGlu]HWSYGLRP-X3) | 17 | 11 |
| CC(=O)NNC(=O)[C@@H]1CCCN1C(=O)[C@H](CCCN=C(N)N)NC(=O)[C@H](CC(C)C)NC(=O)CNC(=O)[C@H](Cc1ccc(O)cc1)NC(=O)[C@H](CO)NC(=O)[C@H](Cc1c[nH]c2ccccc12)NC(=O)[C@H](Cc1c[nH]cn1)NC(=O)[C@@H]1CCC(=O)N1 ([pGlu]HWSYGLRP-X2) | 1.2 | 0.6 |
| CC(C)C[C@H](NC(=O)CNC(=O)[C@H](Cc1ccc(O)cc1)NC(=O)[C@H](CO)NC(=O)[C@H](Cc1c[nH]c2ccccc12)NC(=O)[C@H](Cc1c[nH]cn1)NC(=O)[C@@H]1CCC(=O)N1)C(=O)N[C@@H](CCCN=C(N)N)C(=O)N1CCC[C@H]1C(=O)N/N=C(\N)S ([pGlu]HWSYGLRP-X5) | 6.5 | 4.6 |

From ChEMBL document CHEMBL1121789, “Some analogues of luteinizing hormone-releasing hormone with substituents in position 10” (1981)
